Data set [1] in a line: folding enthalpy; higher = less favourable; fluorescence melt of hairpins on a sequencing array, two-state fit. The following applies: sodium 0.088 M. In short, it runs like this:
(§1)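 Melting temperature and folding enthalpy were derived from bootstrapped two-state fits. The fitted temperatures were raised by 9.35 °C to agree with UV melts, and four replicates were combined by inverse variance. The underlying data were Cy3 fluorescence images of library hairpins, with annealed Cy3 and quencher oligos, on a sequenced MiSeq flow cell in 50 mM Na-HEPES pH 8.0, 25 mM NaCl, taken in 2.5 °C steps up to 60 °C, normalised to pre-quench Cy3 and to control constructs.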

A short description of data set [2]: melting temperature; fluorescence melt of hairpins on a sequencing array, two-state fit, raised by 9.35 °C to match UV melts. The following applies: sodium 0.088 M. In short, it runs like this: as §1

Consider GTTAGCGAAAGCTAGAAC ((((((....)))..))), for which, in data set [1], the folding enthalpy was -10 kcal/mol. Further, in data set [2], the Tm amounted to 31.5 °C.
On to GTTTTCCGAAAGGAGAAC (((.(((....))).))), for which the folding enthalpy in data set [1] was -30.4 kcal/mol. For the same sequence, the Tm in data set [2] is 47.1 °C.
In the case of GCGGTCGGAAACGGTCGC (((..((....))..))), the folding enthalpy in data set [1] is -25.1 kcal/mol. Further, the Tm in data set [2] is 52.2 °C.
As for GGAGGACGAAAGTCTCC (((.(((....)))))), the folding enthalpy in data set [1] was -22.6 kcal/mol. The Tm in data set [2] was 50.5 °C.
Turning to GTCGCCGAAAGGCTCGAC ((((((....)))..))), the folding enthalpy in data set [1] is -13.2 kcal/mol. Moreover, the Tm in data set [2] was found to be 39.1 °C.
As to GCGTGAGGACGC ((((....)))), the folding enthalpy in data set [1] is -18.9 kcal/mol. Also, the Tm in data set [2] worked out at 50.8 °C.
As for GCGTCGCGAAAGCGGGGC ((..(((....)))..)), the folding enthalpy in data set [1] is -29 kcal/mol. Besides, the Tm in data set [2] came to 67.4 °C.
For GATCTTATCCAAGATC ((((((....)))))) the same measures were -31.6 kcal/mol and 42.6 °C.
As to GATCATGCTATGATC ((((((...)))))), the folding enthalpy in data set [1] is -27.9 kcal/mol. In data set [2], the Tm came out at 49.9 °C.
GTAACGCGAAAGCGCTAC (((.(((....))).))): the folding enthalpy in data set [1] was -19.6 kcal/mol. For the same sequence, the Tm in data set [2] worked out at 51.9 °C.
For GCACGCGAAAGCGTTTGC ((((((....)))..))), the folding enthalpy in data set [1] was -10.6 kcal/mol. The Tm in data set [2] was 42.9 °C.
As for GTTGTGGGAAACTACAAC (((((.(....).))))), the folding enthalpy in data set [1] was -36.1 kcal/mol. Further, the Tm in data set [2] came out at 46.3 °C.
With GTAGCAGGAAACTGTTAC (((.(((....))).))), the folding enthalpy in data set [1] is -30.4 kcal/mol. Moreover, the Tm in data set [2] worked out at 40.5 °C.
As to GCTTGGCGAAAGCCGTGC ((..(((....)))..)), in data set [1], the folding enthalpy is -15.3 kcal/mol. In addition, the Tm in data set [2] is 53.4 °C.
Take GAATCACGAAAGTGGTTC (((.(((....))).))): the folding enthalpy in data set [1] is -40.3 kcal/mol. Besides, the Tm in data set [2] is 53.2 °C.
With GATCATCTACATGATC ((((((....)))))), the folding enthalpy in data set [1] is -38.5 kcal/mol. Also, the Tm in data set [2] amounted to 46.2 °C.
As for GGCCGAGGAAACTCGGTC (.(((((....))))).), the folding enthalpy in data set [1] was -31.4 kcal/mol. Also, the Tm in data set [2] was 64.4 °C.
For the sequence GGCAAACGAAAGTTAGCC (((.(((....))).))), the folding enthalpy in data set [1] was -25.1 kcal/mol. Moreover, in data set [2], the Tm was 54.9 °C.
Regarding GGTTGCGAAAGCAGGACC ((((((....)))..))), the folding enthalpy in data set [1] is -19.2 kcal/mol. For the same sequence, in data set [2], the Tm was found to be 37.8 °C.
In the case of GAAGACGGAAACGTCCTC ((.((((....)))).)), the folding enthalpy in data set [1] was -11.9 kcal/mol. In addition, the Tm in data set [2] turned out to be 35.9 °C.
As to GATCCCACGTGGGATC ((((((....)))))), in data set [1], the folding enthalpy was -45.1 kcal/mol. In addition, the Tm in data set [2] amounted to 60.3 °C.
As to GATCCACAATGGATC ((((((...)))))), in data set [1], the folding enthalpy is -30.7 kcal/mol. Further, in data set [2], the Tm stood at 48.3 °C.
GTGGTCGAAAGACACCAC ((((((....)))..))): in data set [1], the folding enthalpy was -15.6 kcal/mol. Further, the Tm in data set [2] was 42.4 °C.
As to CGTTTGCGGAAACGCACG (((..(((....)))))), the folding enthalpy in data set [1] was -10.4 kcal/mol. The Tm in data set [2] amounted to 39.8 °C.
The matching figures for GCACTCGAAAGAGGGTGC ((((((....)))..))): -31.5 kcal/mol and 50.8 °C.
The matching figures for GTCGATCGAAAGATAGAC (((.(((....))).))): -42.7 kcal/mol and 50.4 °C.
For GCGCAGGGAAACCTGCAC (.(((((....))))).) the same measures were -12.7 kcal/mol and 47.6 °C.
As for GATCTTGGATAAGATC ((((((....)))))), the folding enthalpy in data set [1] was -30.6 kcal/mol. For the same sequence, the Tm in data set [2] amounted to 49.4 °C.
Turning to GGAATTGGAAACAATTTC (.(((((....))))).), in data set [1], the folding enthalpy was -32.8 kcal/mol. The Tm in data set [2] turned out to be 39.5 °C.
For GATAAGGAAACTTATC ((((((....)))))), the folding enthalpy in data set [1] is -26.8 kcal/mol. Besides, the Tm in data set [2] worked out at 40.1 °C.
Take GTTCACGAAAGTGGTAAC ((((((....)))..))): the folding enthalpy in data set [1] is -12.5 kcal/mol. Also, in data set [2], the Tm came out at 25.6 °C.
In the case of GATCCCGAAAGGGACATC ((((((....)))..))), the folding enthalpy in data set [1] is -9.22 kcal/mol. The Tm in data set [2] turned out to be 30.9 °C.
The matching figures for GTGCCTGGAAACGGGCAC (((((.(....).))))): -36.8 kcal/mol and 65.5 °C.
Turning to GCTTTGCGAAAGCTTAGC (((..((....))..))), the folding enthalpy in data set [1] is -16.7 kcal/mol. In addition, the Tm in data set [2] turned out to be 55.2 °C.
The matching figures for GCACCTCGAAAGAGTGC (((.(((....)))))): -46.4 kcal/mol and 53.3 °C.
The matching figures for GCTTAGCGAAAGCTAGGC ((.((((....)))).)): -28.3 kcal/mol and 60.4 °C.

The values are drawn from the array DNA melting data of Ke et al. (doi:10.1101/2024.01.08.574731).
